From ChEMBL document CHEMBL1130246, “Tyrosine kinase inhibitors. 13. Structure-activity relationships for soluble 7-substituted 4-[(3-bromophenyl)amino]pyrido[4,3-d]pyrimidines designed as inhibitors of the tyrosine kinase activity of the epidermal growth factor receptor” (J Med Chem, 1997) come the findings set out here.

Data set [1] is described as follows: Solubility in water was determined. The format is physicochemical. The essentials:
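Drug weighed to give approximately 50 mM, sonicated 30 min in 0.05 M sodium lactate buffer (neutral compounds, amine hydrochlorides) or water (sodium salts of acids), left 30 min, centrifuged 13 000 rpm 3 min; supernatant concentration measured by HPLC against calibration from MeOH or DMSO stocks, assuming linear response; 20 °C.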

Data set [2] addresses T1, Epidermal growth factor receptor (Homo sapiens, UniProt P00533). Put plainly: Inhibition of epidermal growth factor receptor (EGFR) from human A431 carcinoma cells.
Data set [3] concerns the target T1, Epidermal growth factor receptor. Put plainly: Inhibition of epidermal growth factor receptor (EGFR) autophosphorylation in A431 cells.
For data set [4] the target is unchanged. Put plainly: Inhibition of phosphorylation of polyglutamic acid/tyrosine random copolymer by epidermal growth factor receptor.
The species named for data set [5] is Mus musculus. Put plainly: Ratio of median treated tumor mass on the last day of therapy divided by the median control tumor mass x 100%. The format is functional. The method in brief: (§1)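 Mice 18-22 g, randomized, implanted sc with A431 epidermoid or EGFR-transfected NIH 3T3 tumor fragments in right axilla on day 0; tumors maintained by serial passage in NCr nu/nu nude mice. Isethionate salts given ip in water, b.i.d. on indicated schedules (days 7-21, 3-17 or 1-15), dosed by average cage weight; solutions prepared 5 days at a time. Maximum treatment-related body weight loss recorded.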

The species named for data set [6] is Mus musculus. Briefly: Treatment-related weight loss in mice. The format is functional. The method in brief:
as §1

Converted amounts (≈) assume the structure as drawn. “And” between values parts separate entries of the source, which are not always exact repeats. Equal entries are not always repeated. A value given as a limit tells only on which side of the number the result lay.

As a reminder, the solubility is the dissolved amount per volume that the medium holds. As a reminder, the IC50 is the concentration at which inhibition is half-maximal. A word on the T/C: it is the result in the treated group divided by that in the control group, in per cent.

T1 sequence (P00533 whole entry): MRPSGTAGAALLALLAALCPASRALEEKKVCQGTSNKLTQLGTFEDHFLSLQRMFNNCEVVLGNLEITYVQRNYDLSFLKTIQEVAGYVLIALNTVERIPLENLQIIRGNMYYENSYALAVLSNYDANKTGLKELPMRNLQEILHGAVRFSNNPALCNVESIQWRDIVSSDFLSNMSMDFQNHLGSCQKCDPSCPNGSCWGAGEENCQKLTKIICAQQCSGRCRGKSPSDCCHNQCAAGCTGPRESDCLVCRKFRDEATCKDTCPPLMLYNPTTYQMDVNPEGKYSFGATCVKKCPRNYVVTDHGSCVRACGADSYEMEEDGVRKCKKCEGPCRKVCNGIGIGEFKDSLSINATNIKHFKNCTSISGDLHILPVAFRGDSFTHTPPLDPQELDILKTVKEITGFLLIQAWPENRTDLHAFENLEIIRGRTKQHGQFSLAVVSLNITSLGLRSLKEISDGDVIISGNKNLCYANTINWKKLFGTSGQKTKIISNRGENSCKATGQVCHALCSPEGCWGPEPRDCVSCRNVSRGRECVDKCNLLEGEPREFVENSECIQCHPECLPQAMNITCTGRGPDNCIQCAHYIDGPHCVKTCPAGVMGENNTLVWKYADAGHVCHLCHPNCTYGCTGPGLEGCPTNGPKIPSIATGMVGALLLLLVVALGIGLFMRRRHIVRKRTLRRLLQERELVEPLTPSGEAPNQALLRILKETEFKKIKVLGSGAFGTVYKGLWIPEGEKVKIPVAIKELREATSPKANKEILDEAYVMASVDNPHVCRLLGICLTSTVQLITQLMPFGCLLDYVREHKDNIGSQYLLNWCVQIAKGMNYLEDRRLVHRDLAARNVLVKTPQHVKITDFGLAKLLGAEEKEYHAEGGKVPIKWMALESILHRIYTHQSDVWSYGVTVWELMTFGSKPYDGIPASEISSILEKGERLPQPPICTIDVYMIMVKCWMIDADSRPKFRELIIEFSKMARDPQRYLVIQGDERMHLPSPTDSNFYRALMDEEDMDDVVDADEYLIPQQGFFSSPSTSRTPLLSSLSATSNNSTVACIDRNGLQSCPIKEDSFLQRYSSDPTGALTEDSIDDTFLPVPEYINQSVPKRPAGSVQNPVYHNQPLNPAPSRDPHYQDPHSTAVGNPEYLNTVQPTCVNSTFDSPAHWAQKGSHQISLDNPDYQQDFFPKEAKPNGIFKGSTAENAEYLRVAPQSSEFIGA

Compound `Brc1cccc(Nc2ncnc3cc(NCCc4c[nH]cn4)ncc23)c1` yielded a solubility in data set [1] of 35 mM (≈ 14.4 mg/mL). This compound yielded a 50% inhibitory concentration (IC50) in data set [2] of 0.91 nM.
Take `Brc1cccc(Nc2ncnc3cc(NCCN4CCOCC4)ncc23)c1`: the concentration for half-maximal inhibition (IC50) in data set [3] was found to be 36 nM; in data set [4] it was 3.2 nM.
Take `OCCN(CCO)CCCNc1cc2ncnc(Nc3cccc(Br)c3)c2cn1`: half-maximal inhibition in data set [4] (IC50) was put at 1.2 nM.
For `Brc1cccc(Nc2ncnc3cc(NCCCN4CCOCC4)ncc23)c1`, the IC50 in data set [3] stood at 8.1 nM; in data set [4], 1.9 nM. For the same compound, in the data set listed under Mus musculus [5], the T/C was 34%. Also, the Weight loss in the data set listed under Mus musculus [6] was 1.7 g and 0.9 g.
In data set [4], `CN(CC(O)CO)c1cc2ncnc(Nc3cccc(Br)c3)c2cn1` (stereo unspecified) came in with a half-inhibitory concentration (IC50) of 3.2 nM.
The same measure, in the same setting: the same measure for `NNc1cc2ncnc(Nc3cccc(Br)c3)c2cn1`: 7.1 nM.
On the same count and under the same terms, the value for `CN1CCN(CCCNc2cc3ncnc(Nc4cccc(Br)c4)c3cn2)CC1` was 4.9 nM.
In turn, `CN(C)CCCCNc1cc2ncnc(Nc3cccc(Br)c3)c2cn1` displayed an IC50 in data set [4] of 7.4 nM. This compound also returned a Weight loss in the data set listed under Mus musculus [6] of 1 g.
In turn, `Cc1cccc(Nc2ncnc3cc(NCCCn4ccnc4)ncc23)c1` registered a solubility in data set [1] above 34 mM. Further, inhibition in data set [2] was half-maximal at 3.5 nM (IC50).
As to `CN(CC(O)C(O)C(O)C(O)CO)c1cc2ncnc(Nc3cccc(Br)c3)c2cn1` (stereo unspecified), the half-maximal inhibitory concentration (IC50) in data set [4] is 3.2 nM.
Consider `O=S(=O)(O)CCNc1cc2ncnc(Nc3cccc(Br)c3)c2cn1`, for which the concentration for half-maximal inhibition (IC50) in data set [3] is above 1000 nM; in data set [4] it was 1.4 nM.
On to `CN(C)CCCCCNc1cc2ncnc(Nc3cccc(Br)c3)c2cn1`, for which the IC50 in data set [4] was 8.4 nM.
Same read-out and setting: the value for `Cc1cccc(Nc2ncnc3cc(NCCCN4CCN(C)CC4)ncc23)c1` was 5.6 nM.
Same read-out and setting: the same measure for `Cc1cccc(Nc2ncnc3cc(NCCCCN(C)C)ncc23)c1`: 5.4 nM.
In data set [4], `CN(CC(=O)O)c1cc2ncnc(Nc3cccc(Br)c3)c2cn1` registered a half-inhibitory concentration (IC50) of 16 nM.
In data set [4], `OCC(O)C(O)C(O)C(O)CNc1cc2ncnc(Nc3cccc(Br)c3)c2cn1` (stereo unspecified) registered an IC50 of 4.8 nM.
Still for that read-out and setting: the same measure for `CNc1cc2ncnc(Nc3cccc(C)c3)c2cn1`: 1.4 nM.
On the same count and under the same terms, the value for `CN(C)CCNc1cc2ncnc(Nc3cccc(Br)c3)c2cn1` was 45 nM; that for `Brc1cccc(Nc2ncnc3cc(NCCCCN4CCOCC4)ncc23)c1` was 5.4 nM.
The same measure, in the same setting: the same measure for `CN(CCO)c1cc2ncnc(Nc3cccc(Br)c3)c2cn1`: 2.6 nM.
Consider `CN(C)CCN(C)c1cc2ncnc(Nc3cccc(Br)c3)c2cn1`, for which, in data set [4], the half-maximal inhibitory concentration (IC50) worked out at 40 nM.
`O=C(O)CCNc1cc2ncnc(Nc3cccc(Br)c3)c2cn1`: the half-inhibitory concentration (IC50) stood at 11400 nM in data set [3] and 0.61 nM in data set [4].
The compound `OCCNc1cc2ncnc(Nc3cccc(Br)c3)c2cn1` registered an IC50 in data set [4] of 0.24 nM.
For the compound `Brc1cccc(Nc2ncnc3cc(NCCCn4ccnc4)ncc23)c1`, the solubility in data set [1] is above 40 mM. Also, the IC50 in data set [2] is 0.51 nM.
Compound `O=C(O)CNc1cc2ncnc(Nc3cccc(Br)c3)c2cn1` gave an IC50 in data set [4] of 1.5 nM.
On to `OCC(O)CNc1cc2ncnc(Nc3cccc(Br)c3)c2cn1` (stereo unspecified), for which the 50% inhibitory concentration (IC50) was found to be 227 nM in data set [3] and 0.92 nM in data set [4].
On the same counts, the results for `[O-][N+]1(CCCNc2cc3ncnc(Nc4cccc(Br)c4)c3cn2)CCOCC1` are above 1000 nM and 0.74 nM.
For the compound `CN(C)CCCNc1cc2ncnc(Nc3cccc(Br)c3)c2cn1`, the 50% inhibitory concentration (IC50) in data set [4] came out at 8.8 nM.
On the same count and under the same terms, the value for `OCCN(CCO)c1cc2ncnc(Nc3cccc(Br)c3)c2cn1` was 12 nM.
The same measure, in the same setting: the same measure for `OCC(CO)Nc1cc2ncnc(Nc3cccc(Br)c3)c2cn1`: 14 nM; for `O=C(O)CCCNc1cc2ncnc(Nc3cccc(Br)c3)c2cn1`: 0.28 nM.
For `Cc1cccc(Nc2ncnc3cc(NCCc4c[nH]cn4)ncc23)c1`, in data set [1], the solubility is above 39 mM. The compound also gave an IC50 in data set [2] of 7.2 nM.
The compound `OCCN(CCO)CCNc1cc2ncnc(Nc3cccc(Br)c3)c2cn1` registered an IC50 in data set [4] of 9.2 nM.
